Data on 30 molecules can be found in ChEMBL document CHEMBL1795330, “Dual IGF-1R/SRC inhibitors based on a N'-aroyl-2-(1H-indol-3-yl)-2-oxoacetohydrazide structure” (Eur J Med Chem, 2011).

Each structure is given as a SMILES string.

Experiment [1] has as its target Hepatocyte growth factor receptor (Homo sapiens, UniProt P08581). The experiment is described as follows: Inhibition of c-MET assessed as incorporation of p33 using [gammaP33]-ATP by microplate scintillation counting. The method, boiled down:
(§1)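 Compound added in 10% DMSO. Incubated 80 min at 30 °C, stopped with 2% phosphoric acid, washed with 0.9% NaCl, 33P incorporation counted by scintillation. Activity normalised to no-enzyme and no-inhibitor controls; plates repeated if Z′ < 0.4.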

Experiment [2] concerns the target Insulin-like growth factor 1 receptor (Homo sapiens, UniProt P08069). Nature of the experiment: Inhibition of IGF-1R assessed as incorporation of p33 using [gammaP33]-ATP by microplate scintillation counting. A digest of the protocol:
as §1

Experiment [3] deals with Proto-oncogene tyrosine-protein kinase Src (Homo sapiens, UniProt P12931). Nature of the experiment: Inhibition of SRC assessed as incorporation of p33 using [gammaP33]-ATP by microplate scintillation counting. The method, boiled down:
as §1

Another experiment relates to A549. The experiment is described as follows: Antiproliferative activity against human A549 cells at 10 uM after 48 hrs by sulforhodamine B assay relative to control. Type of experiment: functional. As to conditions: A549, 48 h. A digest of the protocol: (§2)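 NCI cell-line screen: cells plated at 5000–40,000/well in medium with 5% foetal bovine serum and 2 mM L-glutamine, preincubated 24 h at 37 °C, 5% CO2. Time-zero plates fixed with TCA at drug addition. Compound from DMSO stock added; 48 h exposure. Cells fixed in situ with cold TCA, stained with 0.4% sulforhodamine B in 1% acetic acid, absorbance 515 nm; growth expressed relative to untreated controls (100%).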
For orientation: Sulforhodamine B stains cellular protein and so reports cell mass.

A further experiment deals with NCI-H522. The experiment is described as follows: Antiproliferative activity against human NCI-H522 at 10 uM after 48 hrs by sulforhodamine B assay relative to control. Type of experiment: functional. As to conditions: NCI-H522, 48 h. The method, boiled down: as §2
The next experiment concerns OVCAR-8. The experiment is described as follows: Antiproliferative activity against human OVCAR8 at 10 uM after 48 hrs by sulforhodamine B assay relative to control. The settings on record: OVCAR-8, 48 h. Type of experiment: functional. The method, boiled down: as §2

Sequence of Insulin-like growth factor 1 receptor (P08069 31-736 limits assumed): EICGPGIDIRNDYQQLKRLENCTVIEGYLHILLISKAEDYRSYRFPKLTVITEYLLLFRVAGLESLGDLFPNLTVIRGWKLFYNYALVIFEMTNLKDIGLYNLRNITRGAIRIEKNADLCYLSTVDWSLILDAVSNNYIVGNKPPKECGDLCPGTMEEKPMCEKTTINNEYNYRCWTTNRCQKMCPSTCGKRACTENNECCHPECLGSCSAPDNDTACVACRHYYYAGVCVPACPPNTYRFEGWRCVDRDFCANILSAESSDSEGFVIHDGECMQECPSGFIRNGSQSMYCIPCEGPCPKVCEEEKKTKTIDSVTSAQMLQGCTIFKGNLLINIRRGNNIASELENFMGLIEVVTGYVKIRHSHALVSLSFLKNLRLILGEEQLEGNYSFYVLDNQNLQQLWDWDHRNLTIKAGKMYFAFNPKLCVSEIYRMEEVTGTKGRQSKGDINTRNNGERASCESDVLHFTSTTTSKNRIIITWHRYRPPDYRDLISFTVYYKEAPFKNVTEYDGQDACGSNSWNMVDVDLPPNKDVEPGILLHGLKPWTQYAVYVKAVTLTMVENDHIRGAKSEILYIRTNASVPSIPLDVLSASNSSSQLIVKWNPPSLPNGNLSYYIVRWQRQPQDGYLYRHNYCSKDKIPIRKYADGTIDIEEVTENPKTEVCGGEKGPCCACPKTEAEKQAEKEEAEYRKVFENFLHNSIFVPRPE
Sequence of Insulin-like growth factor 1 receptor (P08069 741-1367 limits assumed): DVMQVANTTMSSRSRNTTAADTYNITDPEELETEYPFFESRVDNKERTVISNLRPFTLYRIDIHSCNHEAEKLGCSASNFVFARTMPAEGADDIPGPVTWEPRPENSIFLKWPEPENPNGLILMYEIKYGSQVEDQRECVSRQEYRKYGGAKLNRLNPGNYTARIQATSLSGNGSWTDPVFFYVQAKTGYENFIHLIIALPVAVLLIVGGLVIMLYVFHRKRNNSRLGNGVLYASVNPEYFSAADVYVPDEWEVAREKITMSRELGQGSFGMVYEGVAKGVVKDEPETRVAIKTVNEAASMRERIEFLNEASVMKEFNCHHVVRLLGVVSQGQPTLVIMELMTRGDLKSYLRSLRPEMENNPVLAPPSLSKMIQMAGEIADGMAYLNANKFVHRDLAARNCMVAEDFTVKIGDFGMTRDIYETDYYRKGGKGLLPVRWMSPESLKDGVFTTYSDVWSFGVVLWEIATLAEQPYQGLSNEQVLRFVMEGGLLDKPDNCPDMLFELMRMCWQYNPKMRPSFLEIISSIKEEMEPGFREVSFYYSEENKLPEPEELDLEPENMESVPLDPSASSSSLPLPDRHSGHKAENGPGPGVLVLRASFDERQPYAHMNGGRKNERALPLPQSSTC
Sequence of Proto-oncogene tyrosine-protein kinase Src (P12931 2-536 limits assumed): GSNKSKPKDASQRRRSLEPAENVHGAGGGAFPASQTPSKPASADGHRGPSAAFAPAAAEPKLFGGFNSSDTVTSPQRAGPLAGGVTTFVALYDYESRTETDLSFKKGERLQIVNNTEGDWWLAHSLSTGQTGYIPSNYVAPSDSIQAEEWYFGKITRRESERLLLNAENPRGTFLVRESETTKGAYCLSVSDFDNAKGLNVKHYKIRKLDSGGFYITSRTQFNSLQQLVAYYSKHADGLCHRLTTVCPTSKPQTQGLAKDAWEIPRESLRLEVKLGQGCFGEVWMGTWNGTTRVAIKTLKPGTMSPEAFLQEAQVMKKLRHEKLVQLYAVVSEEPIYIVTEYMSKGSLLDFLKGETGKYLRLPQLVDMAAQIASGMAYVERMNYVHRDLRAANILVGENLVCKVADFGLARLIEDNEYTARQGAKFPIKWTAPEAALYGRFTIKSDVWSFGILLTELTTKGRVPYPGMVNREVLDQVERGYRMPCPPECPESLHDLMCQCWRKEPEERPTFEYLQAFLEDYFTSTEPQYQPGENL
Sequence of Hepatocyte growth factor receptor (P08581 whole entry): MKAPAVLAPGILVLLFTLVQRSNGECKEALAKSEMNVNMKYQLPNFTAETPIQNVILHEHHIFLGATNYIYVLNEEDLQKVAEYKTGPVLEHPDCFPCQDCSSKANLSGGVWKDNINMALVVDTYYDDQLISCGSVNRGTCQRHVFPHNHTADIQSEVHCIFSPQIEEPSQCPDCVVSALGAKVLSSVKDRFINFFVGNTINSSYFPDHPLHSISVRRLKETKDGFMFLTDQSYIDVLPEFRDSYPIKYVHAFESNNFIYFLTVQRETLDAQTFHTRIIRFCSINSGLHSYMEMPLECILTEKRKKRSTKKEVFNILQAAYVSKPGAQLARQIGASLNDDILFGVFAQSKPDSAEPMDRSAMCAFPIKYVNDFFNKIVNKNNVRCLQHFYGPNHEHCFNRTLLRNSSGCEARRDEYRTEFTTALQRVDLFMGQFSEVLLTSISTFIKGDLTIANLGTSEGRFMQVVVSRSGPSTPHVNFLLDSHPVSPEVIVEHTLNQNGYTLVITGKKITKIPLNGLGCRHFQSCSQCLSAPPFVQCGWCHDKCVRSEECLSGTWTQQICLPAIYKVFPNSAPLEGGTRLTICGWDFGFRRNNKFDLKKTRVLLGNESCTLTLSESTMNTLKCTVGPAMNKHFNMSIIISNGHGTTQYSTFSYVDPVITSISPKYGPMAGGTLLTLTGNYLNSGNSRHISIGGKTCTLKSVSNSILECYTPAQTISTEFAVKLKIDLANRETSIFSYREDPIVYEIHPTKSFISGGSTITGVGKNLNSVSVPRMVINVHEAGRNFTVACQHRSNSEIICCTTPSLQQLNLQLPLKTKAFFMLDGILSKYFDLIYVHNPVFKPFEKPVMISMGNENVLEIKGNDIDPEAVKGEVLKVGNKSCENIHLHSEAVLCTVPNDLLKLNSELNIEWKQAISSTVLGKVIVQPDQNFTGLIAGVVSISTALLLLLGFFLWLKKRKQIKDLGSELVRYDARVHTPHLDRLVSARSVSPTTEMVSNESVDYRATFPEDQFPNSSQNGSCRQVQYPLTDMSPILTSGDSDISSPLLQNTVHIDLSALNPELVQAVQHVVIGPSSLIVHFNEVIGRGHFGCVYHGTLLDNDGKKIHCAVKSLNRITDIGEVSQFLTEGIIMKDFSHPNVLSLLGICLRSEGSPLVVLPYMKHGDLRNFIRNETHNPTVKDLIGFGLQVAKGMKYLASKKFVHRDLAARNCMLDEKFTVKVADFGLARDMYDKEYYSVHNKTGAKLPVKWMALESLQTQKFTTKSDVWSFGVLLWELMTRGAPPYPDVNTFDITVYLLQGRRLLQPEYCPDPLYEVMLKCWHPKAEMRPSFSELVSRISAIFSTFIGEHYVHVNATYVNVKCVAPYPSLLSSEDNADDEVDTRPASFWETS

As to `O=C(NNc1ccc(Br)cc1)C(=O)c1c[nH]c2ccccc12`, the IC50 in experiment [1] and in experiment [2] was over 100 µM each time.
Regarding `O=C(NNC(=O)c1ccc(C(F)(F)F)cc1)C(=O)c1c[nH]c2ccccc12`, the IC50 (in general, the concentration that inhibits the measured activity by half) in experiment [1] worked out at 49 µM; in experiment [2] it was 4.1 µM; in experiment [3], 1.3 µM.
Turning to `O=C(NCCc1ccc(Cl)cc1)C(=O)c1c[nH]c2ccccc12`, the IC50 in experiment [1] and in experiment [2] was over 100 µM throughout.
`CS(=O)(=O)NCc1cccc(-c2ccc(C(=O)NNC(=O)C(=O)c3c[nH]c4ccccc34)cc2)c1`: the values for the IC50 in experiment [1], in experiment [2] and in experiment [3] were 27 µM, 3.3 µM and 2.8 µM, respectively.
Consider `Cc1ccc(CNC(=O)C(=O)c2c[nH]c3ccccc23)cc1`, for which the IC50 in experiment [1] is over 100 µM; in experiment [2], 63 µM.
The corresponding values for `Cc1ccc(C(=O)NNC(=O)C(=O)c2c[nH]c3ccccc23)cc1` are 95 µM and 82 µM.
As for `Cc1ccc(C)n1-c1ccc(C(=O)NNC(=O)C(=O)c2c[nH]c3ccccc23)cc1`, the IC50 was 16 µM in experiment [1], 4.9 µM in experiment [2] and 3.6 µM in experiment [3].
As for `O=C(NNC(=O)c1ccc([N+](=O)[O-])cc1)C(=O)c1c[nH]c2ccccc12`, the IC50 in experiment [1] is 69 µM; in experiment [2], over 100 µM.
In the case of `Cc1nc(-c2ccc(C(=O)NNC(=O)C(=O)c3c[nH]c4ccccc34)cc2)no1`, the results for the IC50 in experiment [1], in experiment [2] and in experiment [3] were 95 µM, 12 µM and 22 µM, respectively.
`O=C(NNC(=O)c1ccc(-c2cccc(COc3cccc(C(F)(F)F)c3)c2)cc1)C(=O)c1c[nH]c2ccccc12`: the IC50 is 7.6 µM in experiment [1], 0.99 µM in experiment [2] and 0.72 µM in experiment [3].
Regarding `CC(C)(C)c1ccc(C(=O)NNC(=O)C(=O)c2c[nH]c3ccccc23)cc1`, the results for the IC50 in experiment [1], in experiment [2] and in experiment [3] were 36 µM, 4.4 µM and 5.9 µM, respectively.
The like results for `O=C(NNC(=O)c1ccc(I)cc1)C(=O)c1c[nH]c2ccccc12` were, in that order, 14 µM, 4 µM and 4.5 µM.
The like results for `Cc1cncc(Oc2ccc(C(=O)NNC(=O)C(=O)c3c[nH]c4ccccc34)cc2)n1` were, in that order, over 100 µM, 31 µM and 40 µM.
As for `O=C(NCc1ccccc1)C(=O)c1c[nH]c2ccccc12`, the IC50 in experiment [1] and in experiment [2] was over 100 µM throughout.
For the molecule `O=C(NCc1cccc(Cl)c1)C(=O)c1c[nH]c2ccccc12`, the IC50 in experiment [1] and in experiment [2] was over 100 µM throughout.
In the case of `COCCc1ccc(OCc2cccc(-c3ccc(C(=O)NNC(=O)C(=O)c4c[nH]c5ccccc45)cc3)c2)cc1`, the figures for the IC50 in experiment [1], in experiment [2] and in experiment [3] were 8.8 µM, 0.68 µM and 0.38 µM, respectively.
Regarding `O=C(NNC(=O)c1ccccc1F)C(=O)c1c[nH]c2ccccc12`, the IC50 in experiment [1] worked out at 91 µM; in experiment [2], 91 µM; in experiment [3] it was 96 µM.
Take `O=C(NNc1ccc(I)cc1)C(=O)c1c[nH]c2ccccc12`: the IC50 in experiment [1] and in experiment [2] was over 100 µM each time.
With `O=C(NCc1ccc(Cl)cc1)C(=O)c1c[nH]c2ccccc12`, the IC50 in experiment [1] and in experiment [2] was over 100 µM each time.
For the molecule `Cc1ccc(CCNC(=O)C(=O)c2c[nH]c3ccccc23)cc1`, the IC50 in experiment [1] is over 100 µM; in experiment [2], 52 µM.
Consider `O=C(NNC(=O)c1ccc(-c2ccccc2COc2cccc(C(F)(F)F)c2)cc1)C(=O)c1c[nH]c2ccccc12`, for which the IC50 is 5.2 µM in experiment [1], 0.81 µM in experiment [2] and 0.62 µM in experiment [3].
As for `O=C(NNc1ccc(Cl)cc1)C(=O)c1c[nH]c2ccccc12`, the IC50 in experiment [1] and in experiment [2] was over 100 µM throughout.
`COc1ccc(CCNC(=O)C(=O)c2c[nH]c3ccccc23)cc1OC`: the IC50 in experiment [1] and in experiment [2] was over 100 µM each time.
Consider `O=C(NNC(=O)c1ccc(-c2ccccc2OCc2ccc(F)cc2)cc1)C(=O)c1c[nH]c2ccccc12`, for which the IC50 in experiment [1] is 13 µM; in experiment [2], 4.9 µM; in experiment [3], 1.9 µM.
On to `COc1ccc(C(=O)NNC(=O)C(=O)c2c[nH]c3ccccc23)cc1`, for which the IC50 in experiment [1] came out at 96 µM; in experiment [2], 54 µM.
The like results for `O=C(NNc1ccccc1)C(=O)c1c[nH]c2ccccc12` were, in that order, over 100 µM and over 100 µM.
`Cc1cc(C(C)(C)C)ccc1OCc1cccc(-c2ccc(C(=O)NNC(=O)C(=O)c3c[nH]c4ccccc34)cc2)c1`: the IC50 in experiment [1] amounted to 4.1 µM; in experiment [2], 0.67 µM; in experiment [3], 0.52 µM. The growth, % of control at 10 µM with A549 was 7.38%; with NCI-H522, -7.7%; in the experiment with OVCAR-8, -9.59%.
With `O=C(NNC(=O)c1ccccc1)C(=O)c1c[nH]c2ccccc12`, the IC50 in experiment [1] and in experiment [2] was over 100 µM in each case.
In the case of `O=C(NCCc1cccc(Cl)c1)C(=O)c1c[nH]c2ccccc12`, the IC50 in experiment [1] and in experiment [2] was over 100 µM each time.
As to `O=C(NNC(=O)c1ccc(Cl)cc1)C(=O)c1c[nH]c2ccccc12`, the IC50 is 48 µM in experiment [1] and 16 µM in experiment [2].
